# Compound activity from PubChem BioAssay.
# GASC-1 inh = human JMJD2C demethylase inhibition. 0.069% of 330,000 active. inhibition, % at 2.35 µM. GST-JMJD2C(1-420) H3K9me3 demethylation, DELFIA europium;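 active = more than half of a compound's replicate wells show inhibition beyond 50%, single wells judged on their own value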;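 also: signal counts dimethyl H3K9 product captured on neutravidin plate; 0% = median of DMSO wells and 100% = 0.3 times that DMSO median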
# Target sequence (Q9H3R0 1-420 limits assumed): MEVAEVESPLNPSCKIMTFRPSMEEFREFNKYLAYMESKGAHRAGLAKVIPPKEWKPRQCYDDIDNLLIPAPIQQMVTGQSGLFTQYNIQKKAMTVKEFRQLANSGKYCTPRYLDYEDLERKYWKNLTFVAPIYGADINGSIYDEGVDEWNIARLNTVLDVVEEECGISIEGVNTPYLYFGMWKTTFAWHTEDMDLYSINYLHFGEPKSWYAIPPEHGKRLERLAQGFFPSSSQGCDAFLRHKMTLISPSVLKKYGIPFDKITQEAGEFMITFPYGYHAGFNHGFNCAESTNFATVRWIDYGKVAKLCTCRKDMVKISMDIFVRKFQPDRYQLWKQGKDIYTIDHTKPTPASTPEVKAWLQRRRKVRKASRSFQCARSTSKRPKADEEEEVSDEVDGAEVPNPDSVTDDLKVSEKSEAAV
# ADAM17 inh = ADAM17 inhibition, QFRET primary screen; P78536; recombinant ADAM17, EDANS/DABCYL FRET peptide cleavage; inhibition, % at 6.95 µM; 0.83% of 370,000 active; AID 720648;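 active = inhibition above the mean of compounds lying between control limits plus 3 SD, set per campaign, cut at about 8.5% in these data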;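 also: 0% = DMSO-only wells as the low control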
# proKLK7 act = activators of human kallikrein-7 zymogen | P49862 | purified proKLK7, EDANS-DABCYL substrate fluorescence; 100% is mature enzyme control, 0% vehicle | activation, % at 7 µM | 0.9% of 370,000 active;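 active = activation above the mean of all tested compounds plus 3 SD, computed per campaign excluding outliers beyond control limits, cut at about 13% in these data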
# Target sequence (P49862 whole entry, looked up): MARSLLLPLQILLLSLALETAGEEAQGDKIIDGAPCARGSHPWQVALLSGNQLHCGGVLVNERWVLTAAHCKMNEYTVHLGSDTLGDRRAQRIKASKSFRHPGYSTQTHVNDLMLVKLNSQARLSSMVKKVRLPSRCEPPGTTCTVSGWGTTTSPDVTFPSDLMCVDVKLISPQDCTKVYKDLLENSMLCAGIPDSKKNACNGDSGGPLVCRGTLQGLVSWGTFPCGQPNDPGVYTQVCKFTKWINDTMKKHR
# ADAM10 inh = inhibits human ADAM10. AID 720582. 0.62% of 370,000 active. inhibition, % at 7 µM. O14672. recombinant ADAM10, EDANS/DABCYL FRET peptide cleavage, 3 h;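 active = inhibition above a per-campaign cutoff equal to the mean of compounds falling between control-based bounds plus 3 SD, cut at about 20% in these data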;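 also: 0% = DMSO wells while the 100% control is not disclosed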
# NR2E3 ag-1 = agonists of human NR2E3 nuclear receptor; Q9Y5X4; CHO-S Gal4-NCOR/VP16-NR2E3 two-hybrid, luciferase; inhibition of corepressor binding, % at 3.98 µM; 0.35% of 360,000 active; AID 602229;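 active = inhibition above the mean of all tested compounds plus 3 SD, cut at about 70% in these data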;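 also: 0% = DMSO with NR2E3 transfected cells and 100% = cells lacking NR2E3 construct; higher means lower luciferase signal from less NR2E3 corepressor binding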
# NR2E3 ag-2 = NR2E3 (human) agonism | 0.12% of 320,000 active | AID 2300 | inhibition of corepressor binding, % at 4.78 µM | GST-NR2E3/biotin-RetCOR TR-FRET, 1536-well | Q9Y5X4;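 active = percent inhibition above the cutoff of mean plus 3 SD of all tested compounds, set per screening campaign, cut at about 20% in these data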;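 also: 0% = DMSO wells and 100% = biotin wells as full block of FRET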
#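 Format: 1536-well format; test system: GST-NR2E3 and biotin-RetCOR proteins; read-out basis: percent inhibition of TR-FRET ratio; timing: 5 h incubation at 4 °C; detection: time-resolved FRET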
# KLK7 act conf = confirmation of human kallikrein-7 zymogen activators. activation, % at 7 µM. shares compounds with proKLK7 act. purified proKLK7, EDANS-DABCYL substrate fluorescence; scaled: vehicle 0, mature enzyme 100. 68% of 3,200 active;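 active = activation, as change over the incubation, above the mean of all tested compounds plus 3 SD, cut at about 13% in these data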
# EDANS interfere = optically interferes with EDANS-DABCYL signal, flagging KLK7 hits; activation, % at 7 µM; shares compounds with proKLK7 act; 80% of 3,200 active; AID 686952; EDANS-DABCYL substrate fluorescence interference, no enzyme, 4 h; solvent 0%, active enzyme control 100%;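 active = activation above the all-compound mean plus 3 SD, ignoring values outside control-based bounds, cut at about 4.8% in these data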;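 also: value is the 4 h activation minus the activation read at time zero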
# K7 EDANS ctr = counter-screen for kallikrein-7 activators: EDANS-DABCYL interference, dose response | shares compounds with proKLK7 act | EDANS-DABCYL peptide fluorescence interference, no enzyme | EC50, µM | 20% of 250 active;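 active = compounds that raise the fluorescence signal in this interference counterscreen, with EC50 at or below 10 µM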;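 also: intact quenched peptide substrate alone read at 355 nm excitation and 520 nm emission; signal is fluorescence gain from T0 to T4 after four hours at room temperature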
# An asterisk follows results filed as active; i = inactive; nt = no result given. Hits are enriched below; roughly 2.5% of the tested compounds scored in any of these assays.
SMILES,GASC-1 inh,ADAM17 inh,proKLK7 act,ADAM10 inh,NR2E3 ag-1,NR2E3 ag-2,KLK7 act conf,EDANS interfere,others
FC(F)(F)c1cc(CCN2CCNC[C@@H]2CC2CCCCC2)cc(C(F)(F)F)c1,nt,1,0,-1,25,nt,nt,nt,
Nc1nc(SCc2ccc(Cl)cc2Cl)c2ncn(C3OC(CO)C(O)C3O)c2n1 (stereo unspecified),nt,-2,0,-8,-16,nt,nt,nt,
Cc1ccc(C2Nc3ccccc3C(=O)N2Cc2ccco2)cc1 (stereo unspecified),16,-319,13*,i,-22,2,-22,-19,
C[C@@H]1CN([C@@H](C)CO)C(=O)CCCn2nncc2CO[C@@H]1CN(C)S(=O)(=O)c1cccs1,nt,-2,-1,-4,-30,nt,nt,nt,
CCCCc1cc(=O)oc2c3c(cc(OCC(=O)NCCCO)c12)OC(C)(C)CC3,-4,i,24*,i,-16,-1,-33,-34,
CCOC(=O)CC(=O)CSc1nc2c(c(C)c1C#N)CCC2,-6,-24,45*,-78,-26,2,75*,70*,
COc1ccccc1CNC(=O)CN1C(=O)c2cccc(N)c2C1=O,-1,-214,50*,i,-70,-3,-1,44*,
COc1ccc(-c2nc3ccc(N4CCN(C)CC4)cc3c(=O)[nH]2)cc1,-8,-118,14*,-315,-33,3,3,5.5*,
Cc1ccccc1NC(=O)c1nc[nH]c1C(=O)NCc1ccccc1,10,0,0,17,3,0,nt,nt,
CCN1CCN(CCCNC(=O)c2cc3c(s2)-c2ccccc2OC3)CC1,17,i,37*,i,1,3,73*,70*,
COCCNC(=O)C(c1ccc(Cl)cc1)N(CCOC)C(=O)CCC(=O)Nc1ccccn1 (stereo unspecified),13,-6,0,6,-14,2,nt,nt,
CSc1cccc(NC(=O)COC(=O)c2ccccn2)c1,5,-4,0,-7,-1,1,nt,nt,
CC1=C(C(=O)Nc2cccc(C(=O)NC3CCCC(C)C3C)c2)SCCO1 (stereo unspecified),3,1,0,-4,3,0,nt,nt,
Nc1ccc2c(c1)nnn2-c1ccccc1,1,-166,31*,i,-13,0,45*,44*,
COc1ccccc1-c1coc2c(CN3CCCCC3C)c(O)ccc2c1=O (stereo unspecified),79,i,53*,i,-10,4,66*,64*,
CCN1C(=O)c2cccc3c(Cl)ccc1c23,2,-3,1,-13,8,1,nt,nt,
Cc1cc(NCCOCCO)n2c(nc3ccccc32)c1C#N,11,i,48*,i,-4,1,85*,92*,
COC(=O)c1oc2c(c1C)C(=O)CC(C)(C)C2,8,-4,0,-6,4,2,nt,nt,
CCOC(=O)c1cc2ccc(OC(=O)c3ccco3)cc2oc1=O,7,i,101*,i,-26,4,668*,659*,
O=C(COC(=O)C12CC3CC(CC(C3)C1)C2)Nc1ccc([N+](=O)[O-])cc1Cl,-6,-1,1,-5,9,-1,nt,nt,
O=C(NC1CCC(O)CC1)c1cc(-c2ccco2)nc2ccccc12 (stereo unspecified),1,i,28*,i,-13,5,13*,11*,K7 EDANS ctr=>70
CCOc1ccc(-n2ccnc2SCC(=O)Nc2cc(C)on2)cc1,23,0,0,4,10,-1,nt,nt,
CC(C)N(C(=O)[C@H]1C[C@H](CC(=O)NCCCN(C)C)C(=O)N2CCc3c([nH]c4cc(-c5ccco5)ccc34)[C@]12C)C(C)C,nt,-78,103*,-290,-12,nt,73*,88*,
O=c1nc(-c2ccccc2)c2cc(Cl)ccc2[nH]1,22,-54,14*,-163,17,1,29*,28*,
COc1ccc(CC(=O)Nc2ccc(C(=O)Nc3ccccc3C(=O)O)cc2)cc1OC,19,-4,-1,6,5,-7,nt,nt,
SMILES,GASC-1 inh,ADAM17 inh,proKLK7 act,ADAM10 inh,NR2E3 ag-1,NR2E3 ag-2,KLK7 act conf,EDANS interfere,others
COc1cc2c(cc1OC)C(c1cc(OC)c(OC)c(OC)c1)C1(O)C(=O)OCC1(O)C2 (stereo unspecified),nt,-1,57*,0,-3,nt,0,1,
Cc1noc(C)c1NC(=O)Nc1ccc2c(c1)C(=O)N([C@@H](C)CO)C[C@@H](C)[C@H](CN(C)C(=O)Nc1cccc3ccccc13)OCCCC[C@H](C)O2,nt,-5,-1,-40,-16,nt,nt,nt,
COc1ccc(S(=O)(=O)Nc2ccccc2C(=O)N2CCOCC2)cc1C,-16,-1,0,-4,-23,5,nt,nt,
CCN1c2ccccc2-c2nc3ccccc3n2C1c1cccnc1 (stereo unspecified),0,-225,10,i,8,1,nt,nt,
CCCCC1OC2(C)OC(=N)C1(C#N)C(C#N)(C#N)C2c1ccccc1 (stereo unspecified),12,-418,14*,i,12,-2,47*,50*,
O=C(NCC1CCCO1)c1cc(-c2ccco2)nc2ccccc12 (stereo unspecified),15,-165,59*,-470,-25,3,67*,68*,
COc1ccc(OC)c(NC(=O)c2cc(S(=O)(=O)NCc3ccco3)ccc2F)c1,6,-1,13*,-2,5,2,-1,1,
CCN(c1ccc(OCC(=O)OCC(=O)c2c(N)n(C)c(=O)n(C)c2=O)cc1)S(=O)(=O)c1ccccc1,-8,-2,1,0,-21,2,nt,nt,
CC(=O)N1C(C)(C)CC(=NOC(=O)c2ccc(C)cc2)CC1(C)C,13,-2,0,-5,-5,2,nt,nt,
COC(=O)C1=CN(C2CC2)C=C(C(=O)OC)C1c1ccccc1OC,-8,i,37*,i,16,4,78*,78*,
CCCCCCCCN1C(=O)[C@@H](CC(=O)NCc2ccccc2)C[C@@]2(C(=O)OC)C1=C[C@H](C(C)C)O[C@@H]2C1CC1,nt,3,0,14,nt,nt,nt,nt,
CC(C)OC(=O)CC(=O)CSc1nc2c(cc1C#N)CCCCC2,-6,-20,24*,-95,-104,3,80*,81*,
Cc1ccc(S(=O)(=O)N/N=C/c2cccc3c2OCCO3)cc1,-12,-3,0,-13,2,-1,nt,nt,
COc1ccc(-c2ccc(C#N)c(SCC(=O)NC3CC3)n2)cc1OC,-4,-359,17*,i,22,1,4,2,
